In PMC10401072 (Cancer discovery, 2023):
Values belong to the molecule of their own block, whether it stands above or below them.

Tests used:
[1] = system: GOPC-ROS1 fusion-positive pancreatic adenocarcinoma; assay: Phase 1 trial tumor response; format: in vivo, human
[2] = Patient pharmacokinetic assessment; format: in vivo, human
How it was run: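 Compound was given as powder in capsule. Plasma was sampled before treatment and at set intervals after dosing on cycle 1 days 1 and 18 at the starting monotherapy dose. Drug level was measured by a validated LC-MS/MS assay.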

[3] = system: pERK in MIA PaCa-2 tumors; assay: Animal PK/PD study: pERK in tumors; format: in vivo, mouse; conditions: single oral dose 30 mg/kg
How it was run: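 Female Foxn1nu mice bearing subcutaneous right-flank xenografts (5 × 10^6 cells) grown to about 500 mm3 and randomized by size into groups of three. Each received one 30 mg/kg oral gavage dose in 20% hydroxypropyl-β-cyclodextrin/50 mmol/L citric acid, pH 4. Tumors were taken at 1, 8, 24 and 48 h and lysed in NP-40 buffer. pERK was immunoblotted in 250 μg lysate, normalized to GAPDH and vehicle controls, as POC.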

[4] = system: KRAS G12D mutant low-grade serous ovarian cancer; assay: Phase 1 trial tumor response; format: in vivo, human; conditions: after 6 weeks of monotherapy
How it was run: (§1)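 Tumor response was assessed by CT imaging every 6 weeks per RECIST v1.1 during oral monotherapy (powder in capsule) on the phase I trial.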

[5] = system: metastatic BRAF V600E colorectal cancer; assay: Phase 1 trial tumor response; format: in vivo, human; conditions: after 6 weeks monotherapy; new lesions
How it was run: as §1

[6] = system: EML4-ALK fusion-positive NSCLC; format: in vivo, human; conditions: after 6 weeks monotherapy, 20 mg BIW
[7] = system: pERK in ex vivo CSF1-stimulated peripheral blood monocytes; assay: Patient pharmacodynamic assessment; parameters: species or system human; conditions: ALK NSCLC patient; 20 mg; 4 hours after dosing on C1D1
How it was run: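 Patient whole blood was shipped refrigerated the same day and processed within a 24 h stability window. Ex vivo stimulation used 9 ng/mL recombinant human M-CSF for 12 min at room temperature, with unstimulated control. Staining with CD45, CD14, ERK1/2 and pERK1/2 (T202/Y204) antibodies ran 30 min in the dark. Flow cytometry excluded doublets and gated CD45+CD14+ monocytes. pERK1/2 MFI was normalized to the unstimulated sample.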

Phase 1 trial safety = format: in vivo, human; conditions: single patient, monotherapy followed by combination, first dose level
How it was run: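 Lead-in monotherapy ran 2 cycles/6 weeks. Matched targeted therapy was then added at labeled doses upon radiographic progression, if no ongoing grade ≥3 toxicity or DLT. The SHP2 inhibitor restarted one dose level below the highest safe monotherapy dose. Intrapatient escalation was allowed after 1 cycle. Adverse events were graded by CTCAE v5.0, and dose changes followed a prescribed algorithm.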

[8] = cited from earlier work

plasma level of PF-07284892 ([2]; ALK NSCLC patient, 20 mg orally BIW, 4 hours after C1D1 dose): 41 ng/mL
plasma level of PF-07284892 ([2]; ALK NSCLC patient, 20 mg orally BIW, pre-dose C1D18, 3 days after prior dose): 29 ng/mL
plasma level of PF-07284892 ([2]; BRAF V600E CRC patient, 20 mg BIW, C1D1): 56 ng/mL
plasma level of PF-07284892 ([2]; BRAF V600E CRC patient, 20 mg BIW, C1D18): 35 ng/mL
SMILES: Nc1nccc(Sc2cnc(N3CCC4(CC3)Cc3ccccc3[C@H]4N)nn2)c1Cl [PF-07284892]
change in two target lesion liver metastases ([1]; after 6 weeks of monotherapy): +26%
suppression of pERK in tumors [3]: significant suppression
tumor growth in two target lesions [4]: +6%
change in target lesions [5]: +43%
change in target lesions on CT [6]: +50%
response (RECIST 1.1) [6]: progressive disease
decrease in pERK levels in peripheral blood monocytes [7]: 80%
dose-limiting toxicities (DLTs) (Phase 1 trial safety): no DLTs

SMILES: Cc1nc(N2CCC3(CC2)CO[C@@H](C)[C@H]3N)c(CO)nc1Sc1ccnc(N)c1Cl [RMC-4630]
monotherapy activity in FIH trials [8]: limited monotherapy activity

SMILES: C[C@@H]1OCC2(CCN(c3cnc(Sc4ccnc(N)c4Cl)c(N)n3)CC2)[C@@H]1N [TNO155]
monotherapy activity in FIH trials [8]: limited monotherapy activity

SMILES: C[C@H]1CNC(=O)c2cnn3ccc(nc23)N[C@H](C)c2cc(F)ccc2O1 [repotrectinib, reference compound]
time to progression on previous therapy ([1]; pre-study therapy, patient history): ~ 10 months
